An excerpt weighted towards active compounds, which were near 4.8% of everything screened.
NLRP3 yeast inh: NALP3 inflammasome inhibitors in reconstituted yeast, primary screen, luminescence, uHTS. Yeast reconstituted NLRP3/ASC/caspase-1, beta-gal luminescence, 24 h. inhibition, % at 10 µM. 0.39% of 330,000 active;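 active means inhibition of 50% or more; inactive means inhibition below 50%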;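 further: plate controls were induced DMSO wells for no effect and uninduced yeast grown without galactose for full effect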
UCH37 DUB inh: inhibitors of human UCH37 deubiquitinase, primary screen, biochemical, Ub-AMC cleavage, fluorescence; 0.33% of 330,000 active; Ubiquitin carboxyl-terminal hydrolase isozyme L5 (Homo sapiens), Q9Y5K5; purified proteasome/UCH37; AID 588478, 2011; inhibition, % (test concentration not listed);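 active means mean inhibition over replicate wells above about 20%, limit read from the data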;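 further: 0% = compound-free wells with enzyme and 100% = wells lacking proteasome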
Target sequence (Q9Y5K5 whole entry, looked up): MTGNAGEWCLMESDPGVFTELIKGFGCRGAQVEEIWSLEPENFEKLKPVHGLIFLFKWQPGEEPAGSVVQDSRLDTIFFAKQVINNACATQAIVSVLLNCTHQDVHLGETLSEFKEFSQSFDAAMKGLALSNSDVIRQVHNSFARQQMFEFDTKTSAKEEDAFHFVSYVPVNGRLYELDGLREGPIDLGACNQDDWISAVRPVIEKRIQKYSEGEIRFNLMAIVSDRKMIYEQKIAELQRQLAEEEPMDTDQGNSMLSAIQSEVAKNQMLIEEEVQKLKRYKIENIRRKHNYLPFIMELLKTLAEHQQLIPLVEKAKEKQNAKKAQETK
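Material: human UCH37 enzyme supplied as purified proteasome complex / Amount: 0.15 nM proteasome as dispensed / Buffer or medium: pH 7.4 Tris-HCl (50 mM) with ovalbumin, ATP-MgCl2, DTT / Times: preincubation 30 min, reaction 25 min, room temperature / Technique: AMC fluorescence from Ub-AMC cleavage, excitation 355 nm, emission 460 nm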
ATG4B inh: ATG4B protease inhibitors, primary screen, biochemical, fluorescence, uHTS. Cysteine protease ATG4B (Homo sapiens), Q9Y4P1. ATG4B cleavage of LC3-PLA2, NBD-HPC fluorescence, 1 h. inhibition, % at 8.33 µM. 0.51% of 340,000 active; in the data active means inhibition above about 40%
Calb FLC: C. albicans growth inhibition with fluconazole, primary screen, CaCi-2 strain, Alamar Blue fluorescence | C. albicans CaCi-2 + fluconazole, 48 h | growth inhibition, % (test concentration not listed) | 0.57% of 300,000 active | AID 1979, 2009;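 active means growth inhibition above about 58% in most replicates, limit read from the data, passing the limit was not always enough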;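 further: all wells also contain fluconazole at 8 µg/ml as a sub-toxic cotreatment; 0% = median of DMSO wells and 100% = median of geldanamycin control wells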
NALP1 yeast inh: NALP1 inflammasome inhibitors in reconstituted yeast, colorimetric, S. cerevisiae, triplicate retest; inhibition, % at 10 µM; AID 2071, 2009; S. cerevisiae NALP1/ASC/caspase-1 growth, X-gal OD620, 72 h; 0.61% of 280,000 active; in the data active means inhibition mostly above about 24%, no sharp cut-off; inactive means mostly below about 32%
ALR inh: inhibitors of human ALR sulfhydryl oxidase, primary screen, biochemical, H2O2 detection, HRP-luminol luminescence, single point. FAD-linked sulfhydryl oxidase ALR (Homo sapiens), P55789. purified ALR, DTT oxidation. inhibition, % (concentration not given with the values). 3.8% of 290,000 active;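 active means mean replicate inhibition above about 79%, with every replicate also reaching it, limit read from the data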
Target sequence (P55789 whole entry, looked up): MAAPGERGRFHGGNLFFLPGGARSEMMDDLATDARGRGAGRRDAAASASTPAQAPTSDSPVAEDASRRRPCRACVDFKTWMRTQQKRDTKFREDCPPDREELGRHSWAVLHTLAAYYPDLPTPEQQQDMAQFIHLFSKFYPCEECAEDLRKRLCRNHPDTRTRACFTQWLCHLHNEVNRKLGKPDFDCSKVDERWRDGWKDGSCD
An asterisk follows results filed as active; i = inactive; . = not tested or not shown; ! = a repeat was not active.

SMILES	NLRP3 yeast inh	UCH37 DUB inh	ATG4B inh	Calb FLC	NALP1 yeast inh	ALR inh
COc1nc(Nc2ccc(O)cc2)nc(OC(C(F)(F)F)C(F)(F)F)n1	-14.1	8.1	2.5	17.8	1.0	99.0*
COc1ccc(NC(=O)CC2C(=O)N(c3ccc(Cl)cc3)C(=S)N2CCc2ccccn2)cc1 (stereo not given)	-12.8	4.6	-13.0	36.0	28.0	98.2*
Cc1ccc(S(=O)(=O)Oc2ccccc2/C=C2\SC(=O)NC2=O)cc1	5.5	2.4	0.8	54.6	-2.9	-0.7
O=C(C1CC1)N1CCN(c2ccc(O)cc2)CC1	1.1	1.3	1.3	-8.8	29.0	99.5*
COc1cccc(C=NNC(=O)CNC(=O)c2ccc(S(=O)(=O)N3CCOCC3)cc2)c1OC	.	-2.2	.	.	.	.
CC(C)COc1ccc(-c2nn(-c3ccccc3)cc2/C=C2/SC(=S)N(CC(=O)O)C2=O)cc1	33.9	21.9*	6.0	-3.9	1.0	97.4*
COc1ccccc1N1CCN(C(c2cccs2)C(C)NC(=O)C(=O)N2CCOCC2)CC1 (stereo not given)	-5.7	2.2	-8.2	-4.1	9.9	88.7*
COc1cc(/C=C2\SC(=O)N(Cc3ccc(Cl)cc3)C2=O)cc([N+](=O)[O-])c1O	.	21.9*	16.2	.	6.3	.
Cc1ccc(-c2nc(-c3ccccn3)sc2CC(=O)O)cc1	5.3	-4.7	-11.9	-1.9	.	99.4*
Cc1[nH]nc2c1C(c1cn[nH]c1-c1ccc(F)cc1)C(C#N)=C(N)O2 (stereo not given)	22.3	0.4	6.4	6.0	-13.6	91.9*
COc1cc(C=c2sc3nc(=O)c(-c4ccccc4)nn3c2=O)ccc1OCCC(C)C	.	3.6	.	.	.	.
COc1ccccc1CNC(=O)CC(C)=NNC(=O)COc1ccc(C)cc1Br	.	4.6	.	.	.	.
COC(=O)c1ccc(Cc2ccc(C(=O)OC)o2)o1	14.0	3.6	5.4	1.1	0.9	1.4
COc1cccc2cc(C(=O)Nc3cc(C)cc(C)c3)c(=NNS(=O)(=O)c3ccccc3)oc12	.	2.3	.	.	.	.
COc1ccc(NN=C(C#N)C(=N)N2CCCCC2)cc1	.	10.6	.	.	.	.
CCOC(=O)c1[nH]c2ccc(OC)cc2c1NC(=O)C(C)N1CCC2(CC1)OCCO2 (stereo not given)	.	.	.	.	18.4	.
CC1=NN(c2cccc(C(=O)O)c2)C(=O)/C1=C\C=C\c1ccco1	-3.5	15.3	20.6	0.8	3.5	83.1*
CC1SC(=NC(=O)c2ccncc2)NC1=O (stereo not given)	1.1	0.9	-7.6	0.4	7.7	89.9*
CCCCn1c(C)cc(/C=C(\C#N)C(=O)O)c1C	-0.7	12.9	7.0	21.1	31.6	5.6
CN(C)c1ccc(CN(C(=O)c2cc3ccccc3oc2=O)C2CCS(=O)(=O)C2)cc1 (stereo not given)	23.5	9.9	6.6	-2.5	8.9	89.0*
O=C(NN=Cc1ccccn1)c1cc(-c2ccc(Cl)cc2)nc2ccccc12	.	0.4	.	.	.	.
Cn1c(N/N=C/c2c[nH]c3ccccc23)nc2ccccc21	13.7	.	-33.6	83.6*	5.0	98.1*
Nc1nnnn1N=Cc1ccccc1OCc1ccc(Cl)cc1Cl	.	1.0	.	.	.	.
Cn1c(=O)c2nnn(N=C(c3ccccc3)C3CC3)c2n(C)c1=O	.	33.9*	.	.	.	.
CCn1nc(NS(=O)(=O)c2cccc3nonc23)c2cc3ccc(C)cc3nc21	13.3	6.8	-4.8	-4.7	-12.3	91.4*
SMILES	NLRP3 yeast inh	UCH37 DUB inh	ATG4B inh	Calb FLC	NALP1 yeast inh	ALR inh
COc1ccc(-n2c(SCC(=O)NCc3ccco3)nc3sc4c(c3c2=O)CCN(C)C4)cc1	12.6	2.9	0.7	32.4	5.4	97.6*
Cn1c(N)c(C(=O)Nc2ccc3ccccc3c2)sc1=S	8.3	0.6	4.9	-11.2	-10.3	-4.3
Nc1ccc(Oc2ccccc2-c2ccccc2)cc1	6.7	1.3	2.3	-3.3	.	98.7*
O=C(O)CCCC(=O)Nc1cccc(C(=O)Nc2ccccc2C(=O)O)c1	4.3	3.4	-4.5	-3.0	-4.3	-3.2
Oc1ccc(Br)cc1-c1nc2cnccn2c1NC1CCCCC1	11.3	-26.9	-6.7	-14.7	-6.3	92.1*
CON=CC(C(C)=O)C(=O)Nc1ccc(Cl)cc1Cl (stereo not given)	.	-1.3	.	.	.	.
CN1CCN(CC(=O)N(Cc2c(C#N)c3ccccc3n2C)c2ccccc2)CC1	7.6	1.2	-16.6	-11.9	29.6*	.
CCN(C=NC1=NN(c2cccc(C(F)(F)F)c2)CC1)CC	11.2	2.7	-8.9	-3.0	30.5	94.3*
COc1ccc(SC[C@H](Cc2ccccc2)N2CC[C@@H](O)CCC2=O)cc1	11.4	-0.9	-7.0	.	.	1.0
CC(=O)c1ccc(-c2ccc(C(=O)NC3CC(C)(C)NC(C)(C)C3)o2)cc1	0.2	i	2.1	-1.1	.	98.0*
NC(=S)NN=Cc1ccc(-c2ccc([N+](=O)[O-])cc2)o1	.	4.2	.	.	.	.
O=C(Cc1ccc(Br)cc1)NN=Cc1cccnc1	.	4.7	.	.	.	.
COc1ccc(NC(=O)CSc2ccc3c(c2)OCCO3)cc1	11.0	3.0	-4.9	.	.	98.2*
CCNC(=S)NN=C(C)c1ccco1	.	7.2	.	.	.	.
CC1=NN(c2ccccc2)C(=O)/C1=C/C=C/c1ccccc1	6.5	3.2	-13.2	14.1	24.1	0.8
COc1ccc(-c2nc(CS(=O)CC(=O)NCc3cccnc3)c(C)o2)cc1 (stereo not given)	-12.7	5.8	-5.6	2.0	-11.9	99.4*
N#C/C(=C(/O)c1ccco1)c1nc2ccccc2s1	-4.6	20.0*	-8.3	5.9	15.2	56.1
C[C@@H]1O[C@@H](Oc2c(-c3ccc(O)c(O)c3)oc3cc(O)cc(O)c3c2=O)[C@H](O)[C@H](O)[C@H]1O	12.8	1.6	6.4	.	.	98.8*
CN(C)C(=O)C[n+]1ccc(C=NO)cc1	.	0.8	.	.	.	.
CN(C)CCN1CC(O)=C(c2nc3ccccc3s2)C1=N	5.0	-1.4	-4.3	-4.6	-9.1	.
CN(C)S(=O)(=O)c1cc(NC(=O)CN2CCN(c3ccc(O)cc3)CC2)ccc1Cl	-3.1	1.1	-7.3	8.1	-0.7	100.2*
OCC#CCSc1nnc(-c2ccncc2)o1	-2.1	0.3	2.4	-7.8	31.4*	-3.0
CCCn1c(/C=C/c2ccco2)nc2ccccc21	-14.5	-50.1	3.6	11.8	35.7	89.2*
C=CCc1cccc(C=Nc2ncccc2O)c1O	.	3.9	.	.	.	.
